42 molecules from ChEMBL document CHEMBL4038330, “Discovery of Potent Orally Active Protease-Activated Receptor 1 (PAR1) Antagonists Based on Andrographolide” (J Med Chem, 2017) can be followed below.

Series [1] deals with T1, Proteinase-activated receptor 1 (Homo sapiens, UniProt P25116).
T1 sequence (P25116 whole entry): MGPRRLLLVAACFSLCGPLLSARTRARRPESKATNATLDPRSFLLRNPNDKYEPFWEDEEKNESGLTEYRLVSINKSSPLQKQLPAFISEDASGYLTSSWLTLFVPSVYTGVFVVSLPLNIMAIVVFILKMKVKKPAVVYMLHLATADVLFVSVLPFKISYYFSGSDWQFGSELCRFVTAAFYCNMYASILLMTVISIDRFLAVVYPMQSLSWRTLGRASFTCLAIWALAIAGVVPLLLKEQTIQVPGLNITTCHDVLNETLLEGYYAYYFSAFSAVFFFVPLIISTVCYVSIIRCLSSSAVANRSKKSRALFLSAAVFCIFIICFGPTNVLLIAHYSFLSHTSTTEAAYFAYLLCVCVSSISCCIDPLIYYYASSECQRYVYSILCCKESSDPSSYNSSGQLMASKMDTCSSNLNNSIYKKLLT
Kind of series: Antagonist activity at human PAR1 expressed in HEK293 cells co-expressing Galpha15 assessed as inhibition of haTRAP-induced calcium mobilization preincubated for 15 mins followed by haTRAP addition by calcium-4 dye based FLIPR assay. The series is classed as functional, cell-based. On the technique in general: Calcium flux is commonly read through the fluorescence of an indicator in the cells.

In series [2] the test system is ADP-stimulated platelet aggregation. Kind of series: Toxicity in guinea pig assessed as inhibition of ADP-stimulated platelet aggregation at 10 mg/kg, po pretreated for 2 hrs followed by ADP stimulation measured after 5 mins. It is filed as organism-based, Cavia porcellus. To be noted: in vivo.
Series [3] deals with Cavia porcellus. Kind of series: In vivo antagonist activity at PAR1 in guinea pig assessed as inhibition of TRAP-stimulated platelet aggregation at 10 mg/kg, po pretreated for 2 hrs followed by TRAP stimulation measured after 5 mins. The series is classed as functional.
Series [4] deals with Cavia porcellus. The experiment in a line: In vivo antagonist activity at PAR1 in guinea pig assessed as inhibition of thrombin-stimulated platelet aggregation at 10 mg/kg, po pretreated for 2 hrs followed by thrombin stimulation measured after 5 mins. It is filed as functional.
The test system of series [5] is collagen-stimulated platelet aggregation. Kind of series: Toxicity in guinea pig assessed as inhibition of collagen-stimulated platelet aggregation at 10 mg/kg, po pretreated for 2 hrs followed by collagen stimulation measured after 5 mins. The series is classed as organism-based, Cavia porcellus. To be noted: in vivo.
Another series has as its system Plasma. The experiment in a line: Stability in Wistar rat assessed as parent compound level in plasma at 10 mg/kg, po administered as single dose measured at 3 hrs post dose by LC-HRMS analysis. To be noted: in vivo. It is filed as ADME, organism-based. In short, it runs like this:
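Rats dosed orally at 10 mg/kg or 5 mg/kg. Plasma taken at 3.0 h after dosing. Parent and metabolites detected by extracted ion chromatograms.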

As for `CC1CC[C@@H]2C(C)(C)[C@H](OS(C)(=O)=O)CC[C@@]2(C)[C@@H]1/C=C/c1ccc(-c2cccc(F)c2)cn1` (single isomer, unassigned), the half-maximal inhibitory concentration (IC50) in series [1] stood at 87 µM.

`C[C@@]12CC[C@@H](O)[C@@](C)(C(=O)O)[C@H]1CC[C@@]1(CO1)[C@H]2/C=C/c1ccc(-c2cccc(F)c2)cn1`: in series [1], the IC50 came out at 29 µM.

For `CNC[C@@]1(C)[C@H]2CC[C@@]3(CO3)[C@@H](/C=C/c3ccc(-c4cccc(F)c4)cn3)[C@]2(C)CC[C@H]1O`, the IC50 in series [1] stood at 17 µM.

On to `CCCC(=O)O[C@@H]1CC[C@@]2(C)[C@H](/C=C/c3ccc(-c4cccc(F)c4)cn3)[C@@]3(CC[C@@H]2[C@]1(C)C(=O)OC)CO3`, for which the concentration for half-maximal inhibition (IC50) in series [1] was > 100 µM.

As to `C[C@@]1(/C=C/c2ccc(-c3cccc(F)c3)cn2)[C@H]2CC[C@@H]3COC(=O)[C@H]3[C@]2(C)CC[C@H]1OC(N)=O`, the IC50 in series [1] amounted to 12 µM.

Regarding `CC(=O)O[C@@H]1CC[C@@]2(C)[C@H](/C=C/c3ccc(-c4cccc(F)c4)cn3)C(C)CC[C@@H]2C1(C)C` (single isomer, unassigned), the IC50 in series [1] is > 100 µM.

As for `C[C@]1(/C=C/c2ccc(-c3cccc(F)c3)cn2)[C@@H](OC(N)=O)CC[C@@]2(C)[C@@H]3C(=O)OC[C@H]3CC[C@H]12`, the half-inhibitory concentration (IC50) in series [1] is > 100 µM.

Turning to `CCOC(=O)O[C@@H]1CC[C@@]2(C)[C@H](/C=C/c3ccc(-c4cccc(F)c4)cn3)[C@@H](C)CC[C@@H]2C1(C)C`, in series [1], the concentration for half-maximal inhibition (IC50) is > 100 µM.

`CC1(C)OC[C@@]2(C)[C@H]3CC[C@@]4(CO4)[C@@H](/C=C/c4ccc(-c5cccc(C(F)(F)F)c5)cn4)[C@]3(C)CC[C@H]2O1`: the concentration for half-maximal inhibition (IC50) in series [1] is > 100 µM.

For the molecule `CC(=O)O[C@H]1CC[C@@]2(C)[C@@H]3C(=O)OC[C@H]3CC[C@@H]2[C@]1(C)/C=C/c1ccc(-c2cccc(F)c2)cn1`, in series [1], the IC50 was > 100 µM.

`CCCC(=O)O[C@H]1CC[C@@]2(C)[C@@H]3C(=O)OC[C@H]3CC[C@@H]2[C@]1(C)/C=C/c1ccc(-c2cccc(F)c2)cn1`: the IC50 in series [1] is > 100 µM.

For `CCOC(=O)N[C@@H]1CC[C@@H]2[C@@H](C1)C[C@H]1C(=O)O[C@H](C)[C@H]1[C@H]2/C=C/c1ccc(-c2cccc(F)c2)cn1` [VORAPAXAR], in series [1], the half-inhibitory concentration (IC50) was determined as 0.064 µM. Further, the inhibition at 5 min was 3% in series [2] and 0.9% in series [5]. For the same molecule, the inhibition in vivo at 10 mg/kg in the series on Cavia porcellus [3] is 98.3%; with Cavia porcellus [4] it was 93.4%.

Take `COC(=O)[C@]1(C)[C@H](OC(N)=O)CC[C@@]2(C)[C@H](/C=C/c3ccc(-c4cccc(F)c4)cn3)[C@@]3(CC[C@@H]21)CO3`: the IC50 in series [1] came to 8.7 µM.

Take `C[C@]1(CO)[C@H]2CC[C@@]3(CO3)[C@@H](/C=C/c3ccc(-c4cccc(C(F)(F)F)c4)cn3)[C@]2(C)CC[C@H]1O`: the concentration for half-maximal inhibition (IC50) in series [1] came out at 9.5 µM.

As to `C[C@]1(CO)[C@H]2CC[C@@]3(CO3)[C@@H](CCc3ccc(-c4cccc(C(F)(F)F)c4)cn3)[C@]2(C)CC[C@H]1O`, in series [1], the half-maximal inhibitory concentration (IC50) is 10 µM.

With `C[C@@]1(C=O)[C@H](O)CC[C@@]2(C)[C@H](/C=C/c3ccc(-c4cccc(F)c4)cn3)[C@@]3(CC[C@H]12)CO3`, in the series with Plasma, the Stability result is listed as “Unstable”. Further, the IC50 in series [1] is 3 µM.

For the molecule `C[C@]1(CO)[C@H]2CC[C@@]3(CO3)[C@@H](CCc3ccc(-c4cccc(F)c4)cn3)[C@]2(C)CC[C@H]1O`, the IC50 in series [1] is 14 µM.

`C[C@]1(/C=C/c2ccc(-c3cccc(F)c3)cn2)[C@H]2CC[C@@H]3COC(=O)[C@H]3[C@]2(C)CC[C@@H]1O`: the concentration for half-maximal inhibition (IC50) in series [1] is 19 µM.

For the molecule `CCCC(=O)O[C@@H]1CC[C@@]2(C)[C@H](/C=C/c3ccc(-c4cccc(F)c4)cn3)[C@@H](C)CC[C@@H]2C1(C)C`, in series [1], the IC50 is > 100 µM.

As to `COC[C@@]1(C)[C@H]2CC[C@@]3(CO3)[C@@H](/C=C/c3ccc(-c4cccc(F)c4)cn3)[C@]2(C)CC[C@H]1O`, in series [1], the IC50 amounted to 8.1 µM.

As to `COC(=O)[C@]1(C)[C@H](OC(C)=O)CC[C@@]2(C)[C@H](/C=C/c3ccc(-c4cccc(F)c4)cn3)[C@@]3(CC[C@@H]21)CO3`, in series [1], the half-maximal inhibitory concentration (IC50) was > 100 µM.

As for `CO[C@@H]1CC[C@]2(C)[C@H](CC[C@@]3(CO3)[C@H]2/C=C/c2ccc(-c3cccc(F)c3)cn2)[C@]1(C)CO`, the concentration for half-maximal inhibition (IC50) in series [1] turned out to be 14 µM.

Consider `C[C@]1(/C=C/c2ccc(-c3cccc(F)c3)cn2)[C@H]2CC[C@@H]3COC(=O)[C@H]3[C@]2(C)CC[C@H]1OC(N)=O`, for which the half-maximal inhibitory concentration (IC50) in series [1] was found to be 21 µM.

Consider `CC(=O)O[C@@H]1CC[C@@]2(C)[C@@H]3C(=O)OC[C@H]3CC[C@@H]2[C@]1(C)/C=C/c1ccc(-c2cccc(F)c2)cn1`, for which the IC50 in series [1] is > 100 µM.

With `C[C@@]1(/C=C/c2ccc(-c3cccc(F)c3)cn2)[C@H]2CC[C@@H]3COC(=O)[C@H]3[C@]2(C)CC[C@@H]1O`, in series [1], the IC50 is > 100 µM.

As to `CC1CC[C@@H]2[C@](C)(C=O)[C@H](O)CC[C@@]2(C)[C@@H]1/C=C/c1ccc(-c2cccc(F)c2)cn1` (single isomer, unassigned), the IC50 in series [1] was 1.5 µM.

On to `C[C@@]1(/C=C/c2ccc(-c3cccc(F)c3)cn2)[C@H]2CC[C@@H]3COC(=O)[C@H]3[C@]2(C)CC[C@H]1OS(C)(=O)=O`, for which the IC50 in series [1] is > 100 µM.

On to `C[C@]1(/C=C/c2ccc(-c3cccc(F)c3)cn2)[C@H](O)CC[C@@]2(C)[C@@H]3C(=O)OC[C@H]3CC[C@H]12`, for which the 50% inhibitory concentration (IC50) in series [1] was > 100 µM.

In the case of `C[C@@]1(C=O)[C@H](O)CC[C@@]2(C)[C@H](/C=C/c3ccc(-c4cccc(F)c4)cn3)[C@@H](C3SCCS3)CC[C@H]12`, the half-maximal inhibitory concentration (IC50) in series [1] is > 100 µM.

On to `C[C@@]1(/C=C/c2ccc(-c3cccc(F)c3)cn2)[C@H](O)CC[C@@]2(C)[C@@H]3C(=O)OC[C@H]3CC[C@H]12`, for which the IC50 in series [1] was > 100 µM.

Regarding `C[C@H]1CC[C@@H]2C(C)(C)C=CC[C@@]2(C)[C@@H]1/C=C/c1ccc(-c2cccc(F)c2)cn1`, in series [1], the half-maximal inhibitory concentration (IC50) was > 100 µM.

As for `CC1(C)OC[C@@]2(C)[C@H]3CC[C@@]4(CO4)[C@@H](/C=C/c4ccc(-c5cccc(F)c5)cn4)[C@]3(C)CC[C@H]2O1`, in series [1], the IC50 was > 100 µM.

As to `CC1CC[C@@H]2C(C)(C)[C@H](OC(N)=O)CC[C@@]2(C)[C@@H]1/C=C/c1ccc(-c2cccc(F)c2)cn1` (single isomer, unassigned), the IC50 in series [1] was determined as 32 µM.

As for `CC(=O)O[C@@H]1CC[C@@]2(C)[C@@H]3C(=O)OC[C@H]3CC[C@@H]2[C@@]1(C)/C=C/c1ccc(-c2cccc(F)c2)cn1`, the IC50 in series [1] was > 100 µM.

Take `C[C@]1(C=O)[C@H](O)CC[C@@]2(C)[C@H](/C=C/c3ccc(-c4cccc(F)c4)c[n+]3[O-])[C@@]3(CC[C@H]12)CO3`: in series [1], the half-maximal inhibitory concentration (IC50) is > 100 µM.

`C[C@]1(CN)[C@H]2CC[C@@]3(CO3)[C@@H](/C=C/c3ccc(-c4cccc(F)c4)cn3)[C@]2(C)CC[C@H]1O`: in series [1], the IC50 is 23 µM.

For `C[C@]1(CO)[C@H]2CC[C@](C)(O)[C@@H](/C=C/c3ccc(-c4cccc(F)c4)cn3)[C@]2(C)CC[C@H]1O`, the concentration for half-maximal inhibition (IC50) in series [1] came to 55 µM.

Take `C[C@@]12CC[C@@H](O)[C@@](C)(C3SCCS3)[C@H]1CCC(C1SCCS1)[C@H]2/C=C/c1ccc(-c2cccc(F)c2)cn1` (single isomer, unassigned): the IC50 in series [1] is > 100 µM.

For the molecule `CCCC(=O)O[C@@H]1CC[C@@]2(C)[C@@H]3C(=O)OC[C@H]3CC[C@@H]2[C@@]1(C)/C=C/c1ccc(-c2cccc(F)c2)cn1`, the half-maximal inhibitory concentration (IC50) in series [1] was > 100 µM.

As to `C[C@@]1(/C=C/c2ccc(-c3cccc(F)c3)cn2)[C@@H](OS(C)(=O)=O)CC[C@@]2(C)[C@@H]3C(=O)OC[C@H]3CC[C@H]12`, the IC50 in series [1] was > 100 µM.

For `C[C@@]1(/C=C/c2ccc(-c3cccc(F)c3)cn2)[C@@H](OC(N)=O)CC[C@@]2(C)[C@@H]3C(=O)OC[C@H]3CC[C@H]12`, in series [1], the half-inhibitory concentration (IC50) was found to be 20 µM.

Turning to `C[C@@]1(C=O)[C@H](O)CC[C@@]2(C)[C@H](/C=C/c3ccc(-c4cccc(F)c4)c[n+]3[O-])[C@@]3(CC[C@H]12)CO3`, in series [1], the IC50 was > 100 µM.

Usually IC50 stands for the concentration that gives 50% inhibition. What is called inhibition is the drop in the measured response relative to a control, in per cent. A word on the inhibition in vivo: it is the share of the control response that was lost under treatment.
